According to ChEMBL document CHEMBL3877262, “Synthesis and antioxidant evaluation of desmethylxanthohumol analogs and their dimers” (Eur J Med Chem, 2017):
Active and inactive are the calls of the source. No cut-off for these calls is given here.

How the values were obtained:
[1] = Antioxidant activity against H2O2-induced oxidative stress in rat PC12 cells assessed as viable cells at 100 uM pretreated for 0.5 hrs followed by H2O2 challenge measured after 2 hrs by MTT assay (reference value: 25.47%); type: functional; conditions: PC-12, read-out: Activity
PC-12 [2] = assay: Cytoprotective activity against H2O2-induced oxidative stress in rat PC12 cells assessed as necrotic cells at 10 uM pretreated for 0.5 hrs followed by H2O2 challenge measured after 2 hrs by Annexin-V-FITC/propidium iodide staining based flow cytometry (reference value: 2.4 %); type: functional
PC-12 [3] = assay: Cytoprotective activity against H2O2-induced oxidative stress in rat PC12 cells assessed as viable cells at 10 uM pretreated for 0.5 hrs followed by H2O2 challenge measured after 2 hrs by Annexin-V-FITC/propidium iodide staining based flow cytometry (reference value: 94.1 %); type: functional; conditions: read-out: Activity
PC-12 [4] = assay: Cytoprotective activity against H2O2-induced oxidative stress in rat PC12 cells assessed as early apoptotic cells at 10 uM pretreated for 0.5 hrs followed by H2O2 challenge measured after 2 hrs by Annexin-V-FITC/propidium iodide staining based flow cytometry (reference value: 1.1 %); type: functional
PC-12 [5] = assay: Cytoprotective activity against H2O2-induced oxidative stress in rat PC12 cells assessed as late apoptotic cells at 10 uM pretreated for 0.5 hrs followed by H2O2 challenge measured after 2 hrs by Annexin-V-FITC/propidium iodide staining based flow cytometry (reference value: 2.3 %); type: functional
[6] = Antioxidant activity against H2O2-induced oxidative stress in rat PC12 cells assessed as GSH level per gram of protein at 10 uM pretreated for 0.5 hrs followed by H2O2 challenge measured after 2 hrs by GSH peroxidase assay (reference value: 59.93 umol); type: functional, PC-12
[7] = Antioxidant activity assessed as vitamin-c equivalent measured after 20 mins by FRAP assay; type: functional
[8] = Antioxidant activity against H2O2-induced oxidative stress in rat PC12 cells assessed as 8-OHdG level at 10 uM pretreated for 0.5 hrs followed by H2O2 challenge measured after 2 hrs (reference value: 123.97 ng/L); type: functional, PC-12
[9] = Antioxidant activity assessed as ABTS radical scavenging activity measured after 10 mins by ABTS assay; type: functional
How it was run: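 ABTS (10 mM in sodium acetate) oxidised with H2O2 and held 12 h in the dark. It was diluted to A650 0.70 and mixed with compound, shaken 30 s, and A650 read after 10 min. EC50 by nonlinear regression from three independent experiments.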

PC-12 [10] = assay: Cytoprotective activity against H2O2-induced oxidative stress in rat PC12 cells assessed as morphological changes at 10 uM pretreated for 0.5 hrs followed by H2O2 challenge measured after 2 hrs; type: functional, cell-based
How it was run: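 PC12 cells were handled as in the H2O2/MTT model: compound at 10 µM for 0.5 h, then H2O2 (100 µM) for 2 h. Morphology (shrinkage, blebbing) was viewed at 200×. Control cells received medium with 0.1% DMSO only. Gallic acid (10 µM) was the positive control.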

PC-12 [11] = assay: Cytoprotective activity against H2O2-induced oxidative stress in rat PC12 cells assessed as lactate dehydrogenase release at 10 uM pretreated for 30 mins followed by H2O2 challenge measured after 2 hrs by spectrophotometric method (reference value: 479.77 U/L); type: functional
Rattus norvegicus [12] = species: Rattus norvegicus; assay: Cytotoxicity against rat PC12 cells at 100 uM measured after 48 hrs by MTT assay; type: toxicity, cell-based; conditions: pc-12, 48 h
[13] = Cytotoxicity against HUVEC measured after 48 hrs by MTT assay; type: toxicity, cell-based; conditions: human, HUVEC cells
How it was run: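 HUVECs were seeded at 5×10^3 cells/well for 24 h, then exposed to compounds dissolved in DMSO for 48 h. MTT (5 mg/ml) was added for 4 h, cells solubilized in DMSO and OD read at 490 nm. IC50 was derived from mean OD of triplicate tests.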

Rattus norvegicus [14] = species: Rattus norvegicus; assay: Cytotoxicity against rat PC12 cells at 200 uM measured after 48 hrs by MTT assay; type: toxicity, cell-based; conditions: pc-12, 48 h

`CC1(C)C=Cc2c(O)cc(O)c(C(=O)/C=C/c3ccc(O)c(O)c3O)c2O1` showed a viability at 100 µM [1] of 84%.
With `CC1(C)C=Cc2c(O)c(Cc3c(O)c4c(c(C(=O)/C=C/c5ccc(O)c(O)c5O)c3O)OC(C)(C)C=C4)c(O)c(C(=O)/C=C/c3ccc(O)c(O)c3O)c2O1` the Activity (PC-12 [2]) was 0.5%, the viability at 10 µM (PC-12 [3]) was 95.6% and the Activity (PC-12 [4]) was 1.1%. For the same molecule, the Activity (PC-12 [5]) was 2.7%, the Activity [6] was 105.71 µmol and the Activity [7] was 648 mgequiv/mmol. The Activity [8] was 62.8 ng/L, the EC50 [9] was 540 nM and the Activity (PC-12 [10]) was “Active”. For the same molecule, the viability at 100 µM [1] was 85.2% and the Activity (PC-12 [11]) was 251.45 U/L.
With `CC(C)=CCc1c(O)cc(O)c(C(=O)/C=C/c2ccc(O)cc2)c1O` [DEMETHYLXANTHOHUMOL] the Activity (Rattus norvegicus [12]) was “Toxic”, the IC50 at 48 h [13] was 18.9 µM and the Activity (Rattus norvegicus [14]) was “Toxic”.
In the case of `CC1(C)C=Cc2c(O)cc(O)c(C(=O)/C=C/c3ccc(O)cc3)c2O1`, the Activity (Rattus norvegicus [12]) is reported as “Toxic”, the viability at 100 µM [1] is reported as 20.6% and the IC50 at 48 h [13] is reported as 41.1 µM. The Activity (Rattus norvegicus [14]) was “Toxic”.
Molecule `CC1(C)C=Cc2c(O)c(Cc3c(O)c4c(c(C(=O)/C=C/c5cccc(O)c5O)c3O)OC(C)(C)C=C4)c(O)c(C(=O)/C=C/c3cccc(O)c3O)c2O1` has a viability at 100 µM [1] of 77.5%.
`CC1(C)C=Cc2c(O)c(Cc3c(O)c4c(c(C(=O)/C=C/c5ccc(O)cc5)c3O)OC(C)(C)C=C4)c(O)c(C(=O)/C=C/c3ccc(O)cc3)c2O1` showed a viability at 100 µM [1] of 44.9%.
With `CC1(C)C=Cc2c(O)cc(O)c(C(=O)/C=C/c3cccc(O)c3O)c2O1` the viability at 100 µM [1] was 54.5%.
In the case of `O=C(O)c1cc(O)c(O)c(O)c1` [GALLIC ACID], the Activity (PC-12 [2]) is reported as 4.2%, the viability at 10 µM (PC-12 [3]) is reported as 81.9% and the Activity (PC-12 [4]) is reported as 0.5%. The Activity (PC-12 [5]) was 13.4%, the Activity [6] was 99.73 µmol and the Activity [7] was 531 mgequiv/mmol. For the same molecule, the Activity [8] was 85.7 ng/L, the EC50 [9] was 350 nM and the viability at 100 µM [1] was 88.9%. For the same molecule, the Activity (PC-12 [11]) was 326.59 U/L.
In the case of `CC1(C)C=Cc2c(O)cc(O)c(C(=O)/C=C/c3ccc(O)cc3O)c2O1`, the viability at 100 µM [1] is reported as 24.1%.
`CC1(C)C=Cc2c(O)c(Cc3c(O)c4c(c(C(=O)/C=C/c5ccc(O)cc5O)c3O)OC(C)(C)C=C4)c(O)c(C(=O)/C=C/c3ccc(O)cc3O)c2O1` showed a viability at 100 µM [1] of 43.4%.
